This is an account of results in ChEMBL document CHEMBL4014334, “BET Bromodomain Inhibitors with One-Step Synthesis Discovered from Virtual Screen” (J Med Chem, 2017).

The target in series [1] is T1, Bromodomain testis-specific protein (Homo sapiens, UniProt Q58F21). In words: Binding affinity to 5FW-labeled BRDT bromodomain 1 residue (unknown origin) expressed in Escherichia coli BL21(DE3) by PrOF NMR spectroscopic analysis.
In series [2] the target is T1, Bromodomain testis-specific protein. As to the kind of experiment: Binding affinity to 5FW-labeled BRDT bromodomain 1 W50 residue (unknown origin) expressed in Escherichia coli BL21(DE3) by PrOF NMR spectroscopic analysis. The procedure, abridged: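 5FW-BrdT(1) at 40–50 μM in 50 mM Tris, 100 mM NaCl, 3 mM DTT, pH 7.4, 5% D2O. The pocket Trp resonance is followed for broadening and for a new upfield peak as ligand is titrated.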

For series [3], the target named is T2, Nucleosome-remodeling factor subunit BPTF (Homo sapiens, UniProt Q12830). As to the kind of experiment: Binding affinity to 5FW-labeled BPTF (unknown origin) by PrOF NMR spectroscopic analysis. In outline: (§1)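 BrdT samples also contain 3 mM DTT. Spectra recorded with compound present and absent at 500 MHz, 90° flip angle, 0.7 s relaxation delay, 0.1 s acquisition, 500 transients. The read-out is broadening or shift of the binding-pocket Trp resonance.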

Series [4] deals with T3, Bromodomain-containing protein 4 (Homo sapiens, UniProt O60885). As to the kind of experiment: Binding affinity to 5FW-labeled BRD4 bromodomain 1 (unknown origin) expressed in Escherichia coli BL21(DE3) by PrOF NMR spectroscopic analysis. The procedure, abridged:
as §1

In series [5] the target is Histone acetyltransferase p300 (Homo sapiens) (UniProt Q09472). In words: Inhibition of human P300 bromodomain (1040 to 1161 residues) expressed bacterial expression system at 20 uM by bromoscan assay.
For series [6], the target named is T1, Bromodomain testis-specific protein. In words: Binding affinity to human BRDT bromodomain 1 (21 to 137 residues) expressed in bacterial expression system by q-PCR-based bromoscan assay. In outline: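 BromoScan direct titration against BrdT(1), giving a dissociation constant Kd.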
The target of series [7] is CREB-binding protein (Homo sapiens) (UniProt Q92793). In words: Inhibition of human CBP bromodomain (1081 to 1197 residues) expressed bacterial expression system at 20 uM by bromoscan assay.
Chain of CREB-binding protein (Homo sapiens) (Q92793 2-2442 limits assumed): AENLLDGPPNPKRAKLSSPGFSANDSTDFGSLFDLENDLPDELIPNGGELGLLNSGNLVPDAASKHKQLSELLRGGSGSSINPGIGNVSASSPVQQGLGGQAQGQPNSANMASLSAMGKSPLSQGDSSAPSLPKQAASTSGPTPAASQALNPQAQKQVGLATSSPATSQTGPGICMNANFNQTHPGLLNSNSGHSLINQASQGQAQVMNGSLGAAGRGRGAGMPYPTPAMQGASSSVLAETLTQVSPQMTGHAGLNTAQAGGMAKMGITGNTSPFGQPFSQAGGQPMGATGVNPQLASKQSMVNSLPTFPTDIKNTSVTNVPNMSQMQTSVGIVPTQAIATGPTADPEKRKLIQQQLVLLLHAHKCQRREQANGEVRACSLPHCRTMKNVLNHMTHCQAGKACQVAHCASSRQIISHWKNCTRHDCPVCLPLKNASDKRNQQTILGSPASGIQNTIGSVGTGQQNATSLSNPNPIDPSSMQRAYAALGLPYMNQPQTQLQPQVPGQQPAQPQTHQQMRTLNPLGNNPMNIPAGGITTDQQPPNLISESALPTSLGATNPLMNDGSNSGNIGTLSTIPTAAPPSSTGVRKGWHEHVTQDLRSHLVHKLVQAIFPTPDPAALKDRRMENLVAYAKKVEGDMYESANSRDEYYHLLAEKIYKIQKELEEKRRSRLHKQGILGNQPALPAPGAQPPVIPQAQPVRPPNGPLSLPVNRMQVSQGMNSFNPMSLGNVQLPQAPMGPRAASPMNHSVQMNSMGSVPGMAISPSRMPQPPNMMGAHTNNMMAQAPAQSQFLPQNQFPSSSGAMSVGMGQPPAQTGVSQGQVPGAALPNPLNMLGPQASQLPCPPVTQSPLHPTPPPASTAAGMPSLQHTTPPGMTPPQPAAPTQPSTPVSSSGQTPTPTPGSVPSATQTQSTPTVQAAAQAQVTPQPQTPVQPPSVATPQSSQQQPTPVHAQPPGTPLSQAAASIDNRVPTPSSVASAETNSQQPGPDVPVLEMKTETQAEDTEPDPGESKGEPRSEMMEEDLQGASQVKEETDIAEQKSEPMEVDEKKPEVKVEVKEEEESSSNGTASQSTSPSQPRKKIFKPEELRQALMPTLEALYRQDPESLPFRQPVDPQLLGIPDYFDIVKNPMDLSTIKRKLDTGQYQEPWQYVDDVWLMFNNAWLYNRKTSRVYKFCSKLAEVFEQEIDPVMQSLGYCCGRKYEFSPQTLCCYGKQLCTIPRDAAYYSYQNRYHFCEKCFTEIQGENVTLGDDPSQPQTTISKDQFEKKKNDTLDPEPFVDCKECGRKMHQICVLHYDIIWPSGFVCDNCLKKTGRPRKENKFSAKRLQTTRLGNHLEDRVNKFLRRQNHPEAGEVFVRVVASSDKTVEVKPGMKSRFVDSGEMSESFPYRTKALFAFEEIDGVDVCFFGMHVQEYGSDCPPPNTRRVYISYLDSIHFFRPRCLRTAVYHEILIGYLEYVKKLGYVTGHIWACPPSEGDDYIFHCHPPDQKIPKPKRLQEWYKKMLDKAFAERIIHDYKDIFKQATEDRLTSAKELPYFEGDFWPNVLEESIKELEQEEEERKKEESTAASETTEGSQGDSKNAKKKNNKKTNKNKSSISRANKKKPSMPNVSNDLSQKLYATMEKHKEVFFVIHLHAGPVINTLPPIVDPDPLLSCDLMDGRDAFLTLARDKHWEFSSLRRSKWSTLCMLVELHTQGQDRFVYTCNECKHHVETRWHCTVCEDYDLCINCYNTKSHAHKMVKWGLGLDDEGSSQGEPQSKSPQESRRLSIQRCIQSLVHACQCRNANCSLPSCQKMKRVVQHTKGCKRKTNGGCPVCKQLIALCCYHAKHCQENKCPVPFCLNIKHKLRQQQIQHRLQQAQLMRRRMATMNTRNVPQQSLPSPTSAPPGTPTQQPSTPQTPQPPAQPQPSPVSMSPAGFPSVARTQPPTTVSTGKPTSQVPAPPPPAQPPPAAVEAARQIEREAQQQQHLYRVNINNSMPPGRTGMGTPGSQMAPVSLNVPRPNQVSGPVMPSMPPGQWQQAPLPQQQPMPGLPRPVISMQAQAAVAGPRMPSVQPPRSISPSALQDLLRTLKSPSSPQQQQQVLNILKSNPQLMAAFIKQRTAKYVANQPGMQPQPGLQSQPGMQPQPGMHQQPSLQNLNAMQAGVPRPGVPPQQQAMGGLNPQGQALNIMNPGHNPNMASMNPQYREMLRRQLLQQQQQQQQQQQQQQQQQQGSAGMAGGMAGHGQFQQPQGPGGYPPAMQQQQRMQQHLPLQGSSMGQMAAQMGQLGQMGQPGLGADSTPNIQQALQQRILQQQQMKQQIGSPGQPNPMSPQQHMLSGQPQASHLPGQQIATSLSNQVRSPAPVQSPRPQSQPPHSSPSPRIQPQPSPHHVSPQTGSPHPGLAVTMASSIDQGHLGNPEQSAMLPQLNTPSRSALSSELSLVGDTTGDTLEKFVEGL
The nature of series [8]: Stability in DMSO at -20 degC by ESI-MS analysis. It is filed as physicochemical.
Series [9] deals with T1, Bromodomain testis-specific protein. In words: Inhibition of BI-BODIPY binding to BRDT bromodomain 1 (29 to 134 residues) (unknown origin) expressed in Escherichia coli BL21(DE3) by fluorescence anisotropy assay.
For series [10], the target named is T3, Bromodomain-containing protein 4. In words: Inhibition of acetylated histone4 (1 to 21 residues) binding to His-tagged BRD4 bromodomain 1 (42 to 168 residues) (unknown origin) expressed in Escherichia coli BL21(DE3) after 1 hr by alpha screen assay. In outline: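 Run by Reaction Biology as AlphaScreen of Brd4(1) binding to acetylated histone H4 (1-21) peptide, at a constant 1% DMSO, with a reference BET inhibitor as positive control.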

The target of series [11] is SWI/SNF-related matrix-associated actin-dependent regulator of chromatin subfamily A member 2 (Homo sapiens) (UniProt P51531). In words: Inhibition of human SMARCA2 bromodomain (1337 to 1486 residues) expressed bacterial expression system at 20 uM by bromoscan assay.
For series [12], the target named is T3, Bromodomain-containing protein 4. In words: Binding affinity to human BRD4 bromodomain 1 (44 to 168 residues) expressed in bacterial expression system by qPCR-based bromoscan assay. A general note: Real-time PCR tracks product formation cycle by cycle.
In series [13] the target is Bromodomain and WD repeat-containing protein 1 (Homo sapiens) (UniProt Q9NSI6). As to the kind of experiment: Inhibition of human WDR9 bromodomain 2 (1310 to 1430 residues) expressed bacterial expression system at 20 uM by bromoscan assay.
Chain of Bromodomain and WD repeat-containing protein 1 (Homo sapiens) (Q9NSI6 whole entry, the tested form may be a part): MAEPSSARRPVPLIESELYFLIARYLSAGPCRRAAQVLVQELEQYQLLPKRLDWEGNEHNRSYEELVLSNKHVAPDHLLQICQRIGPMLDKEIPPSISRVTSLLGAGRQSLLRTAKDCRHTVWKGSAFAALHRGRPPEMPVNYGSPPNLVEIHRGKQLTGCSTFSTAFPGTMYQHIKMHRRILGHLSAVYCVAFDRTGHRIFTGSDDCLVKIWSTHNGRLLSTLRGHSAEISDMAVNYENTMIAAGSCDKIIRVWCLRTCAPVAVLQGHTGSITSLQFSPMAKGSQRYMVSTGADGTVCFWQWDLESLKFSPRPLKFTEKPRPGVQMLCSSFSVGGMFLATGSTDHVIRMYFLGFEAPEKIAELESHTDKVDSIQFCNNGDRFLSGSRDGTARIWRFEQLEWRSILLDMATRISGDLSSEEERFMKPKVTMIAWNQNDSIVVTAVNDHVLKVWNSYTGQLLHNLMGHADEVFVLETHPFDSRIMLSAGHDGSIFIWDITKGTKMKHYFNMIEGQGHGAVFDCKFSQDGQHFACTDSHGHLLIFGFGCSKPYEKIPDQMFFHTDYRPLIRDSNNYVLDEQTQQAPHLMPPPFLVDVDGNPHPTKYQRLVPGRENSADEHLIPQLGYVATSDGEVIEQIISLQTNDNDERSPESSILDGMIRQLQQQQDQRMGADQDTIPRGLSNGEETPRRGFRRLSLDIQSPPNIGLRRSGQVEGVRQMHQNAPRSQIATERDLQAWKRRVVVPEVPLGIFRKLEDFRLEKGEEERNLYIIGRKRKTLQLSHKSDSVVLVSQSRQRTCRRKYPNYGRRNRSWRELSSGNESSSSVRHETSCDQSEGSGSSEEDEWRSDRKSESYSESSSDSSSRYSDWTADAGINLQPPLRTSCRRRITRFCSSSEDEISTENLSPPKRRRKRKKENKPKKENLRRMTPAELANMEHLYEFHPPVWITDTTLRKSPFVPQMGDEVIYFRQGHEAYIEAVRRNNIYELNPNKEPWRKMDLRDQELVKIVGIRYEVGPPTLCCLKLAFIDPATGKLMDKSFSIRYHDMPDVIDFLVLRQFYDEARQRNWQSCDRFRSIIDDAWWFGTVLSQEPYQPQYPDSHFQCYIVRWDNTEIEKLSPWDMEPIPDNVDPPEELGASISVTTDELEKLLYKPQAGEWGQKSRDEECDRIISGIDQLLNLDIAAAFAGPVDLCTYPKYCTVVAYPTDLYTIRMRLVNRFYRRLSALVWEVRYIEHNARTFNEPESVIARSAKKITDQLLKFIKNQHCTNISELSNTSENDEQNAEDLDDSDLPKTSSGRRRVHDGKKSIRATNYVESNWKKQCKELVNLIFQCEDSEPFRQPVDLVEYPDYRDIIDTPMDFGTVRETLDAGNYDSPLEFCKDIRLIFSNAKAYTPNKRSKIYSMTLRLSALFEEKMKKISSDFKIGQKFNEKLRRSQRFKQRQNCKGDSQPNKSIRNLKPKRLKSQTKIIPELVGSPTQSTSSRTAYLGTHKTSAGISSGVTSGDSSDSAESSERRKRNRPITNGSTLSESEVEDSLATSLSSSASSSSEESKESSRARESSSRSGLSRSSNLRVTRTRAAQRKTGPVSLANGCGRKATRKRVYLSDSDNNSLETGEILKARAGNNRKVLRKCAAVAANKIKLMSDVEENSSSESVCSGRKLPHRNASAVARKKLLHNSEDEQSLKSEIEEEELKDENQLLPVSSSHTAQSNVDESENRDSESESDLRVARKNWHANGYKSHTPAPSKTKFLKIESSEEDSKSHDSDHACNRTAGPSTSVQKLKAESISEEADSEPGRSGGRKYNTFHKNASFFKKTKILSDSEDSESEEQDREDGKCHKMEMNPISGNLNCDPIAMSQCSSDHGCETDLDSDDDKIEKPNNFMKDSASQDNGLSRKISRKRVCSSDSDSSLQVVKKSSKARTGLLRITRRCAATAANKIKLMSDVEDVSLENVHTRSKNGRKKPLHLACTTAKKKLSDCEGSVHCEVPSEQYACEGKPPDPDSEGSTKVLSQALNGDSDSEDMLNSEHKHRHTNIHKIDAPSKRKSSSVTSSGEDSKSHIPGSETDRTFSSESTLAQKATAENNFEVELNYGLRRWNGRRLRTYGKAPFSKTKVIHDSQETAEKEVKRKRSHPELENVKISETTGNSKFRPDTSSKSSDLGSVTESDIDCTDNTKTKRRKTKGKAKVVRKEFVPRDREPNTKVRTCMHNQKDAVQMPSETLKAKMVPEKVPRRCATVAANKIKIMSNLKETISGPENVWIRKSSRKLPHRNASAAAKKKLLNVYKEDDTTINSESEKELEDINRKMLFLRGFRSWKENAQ
Series [14] deals with T3, Bromodomain-containing protein 4. In words: Inhibition of BI-BODIPY binding to BRD4 bromodomain 1 (42 to 168 residues)(unknown origin) expressed in Escherichia coli BL21(DE3) by fluorescence anisotropy assay. The procedure, abridged: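 Competition fluorescence anisotropy in 50 mM Tris, 100 mM NaCl, pH 7.4, 4 mM CHAPS, 0.5% DMSO; BrdT also contains 3 mM DTT. Tracer BI-BODIPY is at 0.025 μM. Protein is set at the level giving 80% tracer bound. Ex 485/em 535. A four-parameter IC50 is converted to Ki by a Cheng-Prusoff variant, from ≥3 independent experiments.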
(In general: Polarisation of emitted light reports the rotation of a fluorescent probe.)

The target is the same in series [15]. As to the kind of experiment: Inhibition of biotin-labeled (+)-JQ1 binding to His-tagged BRD4 bromodomain 1 (42 to 168 residues) (unknown origin) expressed in Escherichia coli BL21(DE3) after 1 hr by alpha screen assay. In outline:
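AlphaScreen in 50 mM HEPES, 150 mM NaCl, 0.01% Tween-20, 0.1% BSA, pH 7.4. Final concentrations are His-Brd4(1) 0.020 μM, biotinylated JQ1 probe 0.010 μM, and Ni acceptor and streptavidin donor beads each at 10 μg/ml. Compounds are added as a 10-point 1:√10 dilution. Plates are incubated 1 h at room temperature in low light.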
A general note: Bead proximity is the source of the signal in Alpha formats.

In series [16] the target is T1, Bromodomain testis-specific protein. As to the kind of experiment: Inhibition of biotin-labeled (+)-JQ1 binding to His-tagged BRDT bromodomain 1 (29 to 134 residues) (unknown origin) expressed in Escherichia coli BL21(DE3) after 1 hr by alpha screen assay. In outline:
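Competition AlphaScreen: His-BrdT(1) 0.020 μM with Ni-acceptor beads 10 μg/ml and biotinylated probe 0.010 μM, in 50 mM HEPES, 150 mM NaCl, 0.01% Tween-20, 0.1% BSA, pH 7.4. Compounds pin-transferred as a 10-point 1:√10 dilution, then streptavidin donor beads 10 μg/ml added. Incubation 1 h at room temperature in low light.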

Series [17] has the same target. In words: Inhibition of BRDT bromodomain 2 (unknown origin) by fluorescence anisotropy assay.
Series [18] deals with MM1.S. As to the kind of experiment: Cytotoxicity against human MM1S cells assessed as reduction in cell viability up to 10 uM after 72 hrs by MTT assay. It is filed as functional, cell-based. In outline:
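MM1.S cells are grown in RPMI-1640 with 10% FBS at 37 °C and 5% CO2. About 20,000 cells per well are exposed to compound or 0.1% DMSO vehicle for 72 h, with 6 replicates per concentration. MTT (2 mg/ml) is added for 3 h at 37 °C and formazan is dissolved in DMSO. A540 is read and IC50 is fitted.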

Series [19] addresses T1, Bromodomain testis-specific protein. In words: Binding affinity to BRDT bromodomain 1 (29 to 134 residues)(unknown origin) expressed in Escherichia coli BL21(DE3) assessed as change in melting temperature at 150 uM at 25 to 75 degC after 5 mins by SYPRO orange dye based differential scanning fluorimetric analysis. The procedure, abridged:
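DSF with 10 μM BrdT(1) in 50 mM HEPES pH 7.5, 100 mM NaCl, with 5x SYPRO Orange. The 8-point dose range is 1250–9 μM at 2.5% DMSO, run in duplicate. After 5 min at 25 °C, samples are heated from 25 to 75 °C in 0.2 °C steps. Tm is the peak of the negative first derivative. ΔTm is taken against the DMSO control. Plates with Z' below 0.5 are excluded.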

Series [20] has as its target T3, Bromodomain-containing protein 4. In words: Inhibition of BRD4 bromodomain in human MM1S cells assessed as reduction in c-Myc levels up to 10 uM after 6 hrs by Western blot analysis. It is filed as cell-based. The procedure, abridged: (§2)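 MM1.S cells (1×10^6 per well) are treated with increasing inhibitor concentrations for 6 h, then lysed with protease/phosphatase inhibitors and 5 mM EDTA at 4 °C. Lysates are resolved by SDS-PAGE and immunoblotted for c-Myc and p21Cip1, with vinculin as loading reference and chemiluminescent detection.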

Series [21] shares this target. In words: Binding affinity to 5FW-labeled BRD4 bromodomain 1 (unknown origin) expressed in Escherichia coli BL21(DE3) up to 50 uM in presence of serum by PrOF NMR spectroscopic analysis.
The target is the same in series [22]. In words: Inhibition of BRD4 bromodomain in human MM1S cells assessed as upregulation of p21Cip1 levels up to 10 uM after 6 hrs by Western blot analysis. The series is classed as cell-based. The procedure, abridged:
as §2

The target is the same in series [23]. As to the kind of experiment: Binding affinity to 5FW-labeled BRD4 bromodomain 1 (unknown origin) expressed in Escherichia coli BL21(DE3) up to 50 uM by PrOF NMR spectroscopic analysis. The procedure, abridged:
as §1

Series [24] deals with T2, Nucleosome-remodeling factor subunit BPTF. In words: Binding affinity to 5FW-labeled BPTF (unknown origin) up to 500 uM by PrOF NMR spectroscopic analysis. The procedure, abridged: as §1

Activity calls are given as the source filed them. The calls are words filed in the database; no cut-off is given here. Bounds are passed on as bounds.

As for `CCn1c(N)cc(=O)[nH]c1=O`, the Kd in series [1] is 1500 µM; in series [2], 1500 µM; in series [3] it was 6800 µM; in [4] it was 660 µM.

For the molecule `CCn1c2c(c(=O)[nH]c1=O)C(c1ccc(C)cc1)C1=C(COC1=O)N2` (stereo not given), the inhibition in [5] stood at 66%; in series [7], 68%; in series [11] it was 71%; in series [13] it was 72%. Further, the equilibrium dissociation constant (Kd) stood at 1.6 µM in series [6] and 0.84 µM in series [12]. In series [8], the Stability entry was “Stable”. For the same molecule, the concentration for half-maximal inhibition (IC50) in series [9] turned out to be 5.2 µM; in series [10], 0.9 µM; in series [15] it was 1 µM; in series [16], 2.3 µM. The inhibition constant (Ki) was 0.69 µM in [9], 0.37 µM in series [14] and no more than 0.45 µM in series [17]. The result in series [18] and in [24] was inactive. Further, the ΔTm in series [19] is 4.8 °C. Besides, the inhibition entry in [20] and in series [22] was “inactive” each time. Further, the outcome in series [21] and in series [23] was Active.

By Kd is commonly meant the concentration at which binding is half-saturated. The low end stands for tighter binding, the high end for weaker binding. The inhibition is how much of the control response was suppressed. The IC50 is the concentration needed to halve the response being measured. A higher IC50 goes with weaker potency. By Ki is commonly meant the equilibrium dissociation constant of an inhibitor or competing ligand from its target. A lower Ki goes with a stronger hold on the target. For orientation: ΔTm means the shift of the melting midpoint relative to a reference.
